Source: ChEMBL document CHEMBL4665863 (Bioorg Med Chem, 2020)
In brackets after ≈: the same amount, converted by molar mass. Activity calls are given as the source filed them. The calls are words filed in the database; no cut-off is given here.

Legend:
Bacillus subtilis [1] = experiment: Inhibition of ftsZ in Bacillus subtilis assessed as increase in enzyme polymerization kinetics at 5 ug/ml measured for 30 mins by microtiter plate-based light scattering assay; settings: dose 5.0 µg/ml
Procedure, shortened: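 Purified recombinant B. subtilis FtsZ was used. Polymerization was followed as light scattering in microtiter plates, read as time-dependent absorbance at 340 nm at several compound concentrations. Vehicle, CIP and LIN served as controls.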

Pseudomonas aeruginosa = experiment: Antibacterial activity against Pseudomonas aeruginosa ATCC27853 incubated for 24 hrs by CLSI-based broth microdilution method; type: functional
Escherichia coli = experiment: Antibacterial activity against Escherichia coli ATCC25922 incubated for 24 hrs by CLSI-based broth microdilution method; type: functional; settings: ATCC 25922
Staphylococcus aureus [2] = experiment: Antibacterial activity against Staphylococcus aureus clinical isolate incubated for 24 hrs by CLSI-based broth microdilution method; type: functional
Staphylococcus aureus [3] = experiment: Antibacterial activity against penicillin-resistant Staphylococcus aureus incubated for 24 hrs by CLSI-based broth microdilution method; type: functional
Bacillus pumilus = experiment: Antibacterial activity against Bacillus pumilus CMCC63202 incubated for 24 hrs by CLSI-based broth microdilution method; type: functional
Staphylococcus aureus [4] = experiment: Antibacterial activity against Staphylococcus aureus ATCC25923 incubated for 24 hrs by CLSI-based broth microdilution method; type: functional
Staphylococcus aureus [5] = experiment: Antibacterial activity against methicillin-resistant Staphylococcus aureus ATCC43300 incubated for 24 hrs by CLSI-based broth microdilution method; type: functional
Bacillus subtilis [6] = experiment: Antibacterial activity against Bacillus subtilis ATCC9372 incubated for 24 hrs by CLSI-based broth microdilution method; type: functional

In the case of `CCCCc1ccc(C2=NO[C@@H](COc3ccc(F)c(C(N)=O)c3F)C2)cc1`, the “FtsZ polymerization increase (active/inactive call)” value (Bacillus subtilis [1]) is reported as “Active”, the MIC (Pseudomonas aeruginosa) is reported as greater than 64 µg/mL and the MIC (Escherichia coli) is reported as greater than 64 µg/mL. For the same compound, the MIC (Staphylococcus aureus [2]) was 2 µg/mL (≈ 5.15 µM), the MIC (Staphylococcus aureus [3]) was 1 µg/mL (≈ 2.57 µM) and the MIC (Bacillus pumilus) was 0.5 µg/mL (≈ 1.29 µM). The MIC (Staphylococcus aureus [4]) was 4 µg/mL (≈ 10.3 µM), the MIC (Staphylococcus aureus [5]) was 2 µg/mL (≈ 5.15 µM) and the MIC (Bacillus subtilis [6]) was 0.25 µg/mL (≈ 0.644 µM).
`NC(=O)c1c(F)ccc(OCC2=NOC(c3ccc(Cl)cc3Cl)C2)c1F` (stereo not given) showed an MIC (Pseudomonas aeruginosa) greater than 64 µg/mL, an MIC (Escherichia coli) greater than 64 µg/mL and an MIC (Staphylococcus aureus [2]) of 16 µg/mL (≈ 39.9 µM). The MIC (Staphylococcus aureus [3]) was 32 µg/mL (≈ 79.8 µM), the MIC (Bacillus pumilus) was 0.5 µg/mL (≈ 1.25 µM) and the MIC (Staphylococcus aureus [4]) was 32 µg/mL (≈ 79.8 µM). It also gave an MIC (Staphylococcus aureus [5]) of 16 µg/mL (≈ 39.9 µM) and an MIC (Bacillus subtilis [6]) of 2 µg/mL (≈ 4.99 µM).
Work on `CC[C@H]1OC(=O)[C@H](C)[C@@H](O[C@H]2C[C@@](C)(OC)[C@@H](O)[C@H](C)O2)[C@H](C)[C@@H](O[C@@H]2O[C@H](C)C[C@H](N(C)C)[C@H]2O)[C@](C)(O)C[C@@H](C)C(=O)[C@H](C)[C@@H](O)[C@]1(C)O` [ERYTHROMYCIN] yielded an MIC (Pseudomonas aeruginosa) of 32 µg/mL (≈ 43.6 µM), an MIC (Escherichia coli) of 16 µg/mL (≈ 21.8 µM) and an MIC (Staphylococcus aureus [2]) greater than 64 µg/mL. The MIC (Bacillus pumilus) was no more than 0.125 µg/mL, the MIC (Staphylococcus aureus [4]) was no more than 0.125 µg/mL and the MIC (Staphylococcus aureus [5]) was greater than 64 µg/mL. It also gave an MIC (Bacillus subtilis [6]) of no more than 0.125 µg/mL.
For `NC(=O)c1c(F)ccc(OCc2nc3cc(Cl)cnc3s2)c1F`, the MIC (Pseudomonas aeruginosa) was greater than 64 µg/mL, the MIC (Escherichia coli) was greater than 64 µg/mL and the MIC (Staphylococcus aureus [2]) was 1 µg/mL (≈ 2.81 µM). The MIC (Staphylococcus aureus [3]) was 1 µg/mL (≈ 2.81 µM), the MIC (Bacillus pumilus) was 0.5 µg/mL (≈ 1.41 µM) and the MIC (Staphylococcus aureus [4]) was 1 µg/mL (≈ 2.81 µM). It also gave an MIC (Staphylococcus aureus [5]) of 1 µg/mL (≈ 2.81 µM) and an MIC (Bacillus subtilis [6]) of 0.5 µg/mL (≈ 1.41 µM).
For `CCCCc1ccc(-c2cc(COc3ccc(F)c(C(N)=O)c3F)on2)cc1`, the “FtsZ polymerization increase (active/inactive call)” value (Bacillus subtilis [1]) was “Active”.
With `COc1ccccc1C1=NOC(COc2ccc(F)c(C(N)=O)c2F)C1` (stereo not given) the MIC (Pseudomonas aeruginosa) was greater than 64 µg/mL, the MIC (Escherichia coli) was greater than 64 µg/mL and the MIC (Staphylococcus aureus [3]) was greater than 64 µg/mL. For the same compound, the MIC (Bacillus pumilus) was greater than 64 µg/mL, the MIC (Staphylococcus aureus [4]) was greater than 64 µg/mL and the MIC (Staphylococcus aureus [5]) was greater than 64 µg/mL. For the same compound, the MIC (Bacillus subtilis [6]) was greater than 64 µg/mL.
